ChEMBL document CHEMBL3822397, “Synthesis and bioevaluation of novel benzodipyranone derivatives as P-glycoprotein inhibitors for multidrug resistance reversal agents” (Eur J Med Chem, 2016)
The source made the active and inactive calls. The rule behind the calls is not given here.

Key:
[1] = target: T1, ATP-dependent translocase ABCB1 (Homo sapiens, UniProt P08183); assay: Inhibition of full length human ABCB1 expressed in Flp-In-293 cells at 2.5 uM incubated for 30 mins by calcein-AM uptake assay relative to control; assay type: cell-based; details: 0.5 h
T1 sequence (P08183 whole entry): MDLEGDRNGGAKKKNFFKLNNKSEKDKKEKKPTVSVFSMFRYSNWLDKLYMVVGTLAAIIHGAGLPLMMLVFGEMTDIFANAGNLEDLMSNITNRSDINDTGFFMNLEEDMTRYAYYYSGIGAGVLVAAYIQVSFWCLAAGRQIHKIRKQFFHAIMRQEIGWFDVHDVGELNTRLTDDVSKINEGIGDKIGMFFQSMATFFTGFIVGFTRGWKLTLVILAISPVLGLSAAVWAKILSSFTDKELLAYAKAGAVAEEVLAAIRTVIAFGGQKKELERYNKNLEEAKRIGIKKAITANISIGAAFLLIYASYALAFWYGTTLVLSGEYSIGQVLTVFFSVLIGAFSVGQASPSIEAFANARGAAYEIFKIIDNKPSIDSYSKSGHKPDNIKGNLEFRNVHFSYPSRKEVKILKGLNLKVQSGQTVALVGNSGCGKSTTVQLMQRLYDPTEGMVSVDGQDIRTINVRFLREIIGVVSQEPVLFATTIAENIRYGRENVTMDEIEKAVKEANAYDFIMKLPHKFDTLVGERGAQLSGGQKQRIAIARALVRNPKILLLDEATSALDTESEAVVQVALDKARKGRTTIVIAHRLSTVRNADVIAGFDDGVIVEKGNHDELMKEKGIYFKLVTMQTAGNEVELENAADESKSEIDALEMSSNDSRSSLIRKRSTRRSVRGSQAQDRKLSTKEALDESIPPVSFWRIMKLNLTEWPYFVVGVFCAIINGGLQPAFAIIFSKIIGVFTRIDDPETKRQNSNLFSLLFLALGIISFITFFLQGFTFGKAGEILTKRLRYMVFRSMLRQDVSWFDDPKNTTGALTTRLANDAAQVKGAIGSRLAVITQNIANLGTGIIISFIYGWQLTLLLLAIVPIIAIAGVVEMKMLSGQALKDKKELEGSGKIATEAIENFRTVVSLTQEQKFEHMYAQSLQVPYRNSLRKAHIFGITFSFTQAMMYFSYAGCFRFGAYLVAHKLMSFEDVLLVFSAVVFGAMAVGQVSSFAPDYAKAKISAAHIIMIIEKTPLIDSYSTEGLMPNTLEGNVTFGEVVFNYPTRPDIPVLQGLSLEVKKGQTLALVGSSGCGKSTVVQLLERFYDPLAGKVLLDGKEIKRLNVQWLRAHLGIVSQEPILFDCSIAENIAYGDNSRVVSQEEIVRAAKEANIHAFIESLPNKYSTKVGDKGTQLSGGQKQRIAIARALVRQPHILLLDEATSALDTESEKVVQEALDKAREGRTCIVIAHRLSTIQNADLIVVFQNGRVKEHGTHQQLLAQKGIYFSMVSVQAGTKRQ

[2] = target: T1, ATP-dependent translocase ABCB1; assay: Inhibition of full length human ABCB1 expressed in Flp-In-293 cells at 5 uM incubated for 30 mins by calcein-AM uptake assay relative to control; assay type: cell-based; details: 0.5 h
HEK293 [3] = assay: Potentiation of vincristine-induced cytotoxicity in Flp-In-293 cells assessed as reduction in vincristine IC50 at 10 uM after 72 hrs by SRB assay relative to control; assay type: functional, Homo sapiens
HEK293 [4] = assay: Potentiation of doxorubicin-induced cytotoxicity in Flp-In-293 cells assessed as reduction in doxorubicin IC50 at 10 uM after 72 hrs by SRB assay relative to control; assay type: functional, Homo sapiens
[5] = target: T1, ATP-dependent translocase ABCB1; assay: Inhibition of full length human ABCB1 expressed in Flp-In-293 cells assessed as potentiation of doxorubicin-induced cytotoxicity at 10 uM after 72 hrs by SRB assay relative to control; assay type: cell-based
[6] = target: T1, ATP-dependent translocase ABCB1; assay: Inhibition of full length human ABCB1 expressed in Flp-In-293 cells assessed as potentiation of paclitaxel-induced cytotoxicity at 8 uM after 72 hrs by SRB assay relative to control; assay type: cell-based
HEK293 [7] = assay: Downregulation of ABCB1 mRNA expression in Flp-In-293 cells transfected with full length human ABCB1 at 5 uM after 72 hrs by RT-PCR analysis; assay type: functional, cell-based
In short: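 ABCB1 mRNA measured after treating ABCB1/Flp-In-293 cells with test compounds for 72 hr. Data given as mean ± SE of three experiments, each in triplicate.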

HEK293 [8] = assay: Potentiation of paclitaxel-induced cytotoxicity in Flp-In-293 cells assessed as reduction in paclitaxel IC50 at 10 uM after 72 hrs by SRB assay relative to control; assay type: functional, Homo sapiens
[9] = target: T1, ATP-dependent translocase ABCB1; assay: Inhibition of full length human ABCB1 expressed in Flp-In-293 cells assessed as potentiation of vincristine-induced cytotoxicity at 10 uM after 72 hrs by SRB assay relative to control; assay type: cell-based
HEK293 [10] = assay: Potentiation of paclitaxel-induced cytotoxicity in Flp-In-293 cells assessed as reduction in paclitaxel IC50 at 8 uM after 72 hrs by SRB assay relative to control; assay type: functional, Homo sapiens
[11] = target: T1, ATP-dependent translocase ABCB1; assay: Inhibition of full length human ABCB1 expressed in Flp-In-293 cells assessed as potentiation of vincristine-induced cytotoxicity at 8 uM after 72 hrs by SRB assay relative to control; assay type: cell-based
HEK293 [12] = assay: Potentiation of vincristine-induced cytotoxicity in Flp-In-293 cells assessed as reduction in vincristine IC50 at 8 uM after 72 hrs by SRB assay relative to control; assay type: functional, Homo sapiens
HEK293 [13] = assay: Potentiation of doxorubicin-induced cytotoxicity in Flp-In-293 cells assessed as reduction in doxorubicin IC50 at 8 uM after 72 hrs by SRB assay relative to control; assay type: functional, Homo sapiens
[14] = target: T1, ATP-dependent translocase ABCB1; assay: Inhibition of full length human ABCB1 expressed in Flp-In-293 cells assessed as potentiation of paclitaxel-induced cytotoxicity at 10 uM after 72 hrs by SRB assay relative to control; assay type: cell-based
[15] = target: T1, ATP-dependent translocase ABCB1; assay: Inhibition of full length human ABCB1 expressed in Flp-In-293 cells assessed as potentiation of doxorubicin-induced cytotoxicity at 8 uM after 72 hrs by SRB assay relative to control; assay type: cell-based

fold change (FC) [1]	fold change (FC) [2]	SMILES	further results
0.88	0.83	O=c1c(-c2cccs2)coc2c1c(O)cc1occ(-c3cccs3)c(=O)c12	
1.33	1.19	O=c1c(-c2cccc(O)c2)coc2cc3occ(-c4cccc(O)c4)c(=O)c3c(O)c12	
0.88	0.75	O=c1c(-c2ccc([N+](=O)[O-])cc2)coc2c1c(O)cc1occ(-c3ccc([N+](=O)[O-])cc3)c(=O)c12	
0.87	0.81	Cc1ccccc1-c1coc2cc3occ(-c4ccccc4C)c(=O)c3c(O)c2c1=O	
1	0.85	COc1cccc(-c2coc3cc4occ(-c5cccc(OC)c5)c(=O)c4c(O)c3c2=O)c1	
0.83	0.82	O=c1c(-c2cccc(Cl)c2)coc2c1c(O)cc1occ(-c3cccc(Cl)c3)c(=O)c12	
1.15	1.53	Cc1ccccc1-c1coc2c(c(O)cc3occ(-c4ccccc4C)c(=O)c32)c1=O	
0.92	0.89	O=c1c(-c2ccccc2F)coc2cc3occ(-c4ccccc4F)c(=O)c3c(O)c12	
0.98	1.09	O=c1c(-c2ccccc2Cl)coc2c1c(O)cc1occ(-c3ccccc3Cl)c(=O)c12	
0.61	0.67	O=c1c(-c2cccs2)coc2cc3occ(-c4cccs4)c(=O)c3c(O)c12	
1.1	1.15	O=c1c(-c2cccc(C(F)(F)F)c2)coc2c1c(O)cc1occ(-c3cccc(C(F)(F)F)c3)c(=O)c12	
1.04	1.29	O=c1c(-c2ccccc2)coc2c1c(O)cc1occ(-c3ccccc3)c(=O)c12	
0.8	0.63	O=c1c(C2CC2)coc2c1c(O)cc1occ(C3CC3)c(=O)c12	
0.5	0.87	O=c1c(-c2cccc(Cl)c2)coc2cc3occ(-c4cccc(Cl)c4)c(=O)c3c(O)c12	
0.95	1.06	O=c1c(-c2c(F)cccc2Cl)coc2cc3occ(-c4c(F)cccc4Cl)c(=O)c3c(O)c12	
1.06	1.08	O=c1c(-c2ccc(Cl)cc2)coc2cc3occ(-c4ccc(Cl)cc4)c(=O)c3c(O)c12	
1.32	1.36	O=c1c(-c2ccccc2C(F)(F)F)coc2cc3occ(-c4ccccc4C(F)(F)F)c(=O)c3c(O)c12	
0.71	0.85	O=c1c(-c2ccccc2Cl)coc2cc3occ(-c4ccccc4Cl)c(=O)c3c(O)c12	
0.76	0.75	COc1cc(-c2coc3c(c(O)cc4occ(-c5cc(OC)c(OC)c(OC)c5)c(=O)c43)c2=O)cc(OC)c1OC	
1.04	0.9	O=c1c(-c2ccccc2)coc2cc3occ(-c4ccccc4)c(=O)c3c(O)c12	
0.81	0.86	COc1ccc(-c2coc3cc4occ(-c5ccc(OC)c(OC)c5)c(=O)c4c(O)c3c2=O)cc1OC	
0.85	1.3	O=c1c(-c2ccc(F)cc2)coc2cc3occ(-c4ccc(F)cc4)c(=O)c3c(O)c12	
0.76	0.82	COc1ccccc1-c1coc2cc3occ(-c4ccccc4OC)c(=O)c3c(O)c2c1=O	
	2.39	COc1ccc(CCN(C)CCCC(C#N)(c2ccc(OC)c(OC)c2)C(C)C)cc1OC (centres undefined) [VERAPAMIL]	
0.8	0.81	O=c1c(-c2ccc(Cl)c(Cl)c2)coc2c1c(O)cc1occ(-c3ccc(Cl)c(Cl)c3)c(=O)c12	
0.87	0.9	O=c1c(-c2ccc(C(F)(F)F)cc2)coc2c1c(O)cc1occ(-c3ccc(C(F)(F)F)cc3)c(=O)c12	

fold change (FC) [1]	fold change (FC) [2]	SMILES	further results
0.87	1.3	COc1ccc(-c2coc3cc4occ(-c5ccc(OC)cc5)c(=O)c4c(O)c3c2=O)cc1	
1.58	2.04	Cc1ccc(-c2coc3c(c(O)cc4occ(-c5ccc(C)cc5)c(=O)c43)c2=O)cc1	
1.19	1.28	COc1cccc(-c2coc3c(c(O)cc4occ(-c5cccc(OC)c5)c(=O)c43)c2=O)c1	
0.6	0.75	O=c1c(-c2cccc(F)c2)coc2cc3occ(-c4cccc(F)c4)c(=O)c3c(O)c12	
1.62	1.81	Cc1ccc(-c2coc3cc4occ(-c5ccc(C)cc5)c(=O)c4c(O)c3c2=O)cc1	
1.01	0.99	O=c1c(-c2cccc(O)c2)coc2c1c(O)cc1occ(-c3cccc(O)c3)c(=O)c12	
0.72	0.64	O=c1c(-c2cccc3ccccc23)coc2cc3occ(-c4cccc5ccccc45)c(=O)c3c(O)c12	
0.87	0.85	O=c1c(-c2cccc3ccccc23)coc2c1c(O)cc1occ(-c3cccc4ccccc34)c(=O)c12	
0.8	0.72	COc1cc(-c2coc3cc4occ(-c5cc(OC)c(OC)c(OC)c5)c(=O)c4c(O)c3c2=O)cc(OC)c1OC	
0.86	0.86	O=c1c(C2CC2)coc2cc3occ(C4CC4)c(=O)c3c(O)c12	
0.76	0.82	O=c1c(-c2ccc(Cl)cc2)coc2c1c(O)cc1occ(-c3ccc(Cl)cc3)c(=O)c12	
1.45	1.64	COc1ccc(-c2coc3c(c(O)cc4occ(-c5ccc(OC)c(OC)c5)c(=O)c43)c2=O)cc1OC	fold change (FC) (HEK293 [3]): 8.2; fold change (FC) (HEK293 [4]): 1.3; fold change (FC) [5]: 1.5; fold change (FC) [6]: 8.8; Activity (HEK293 [7]): Active; fold change (FC) (HEK293 [8]): 1.3; fold change (FC) [9]: 9.7; fold change (FC) (HEK293 [10]): 1; fold change (FC) [11]: 4.1; fold change (FC) (HEK293 [12]): 7.8; fold change (FC) (HEK293 [13]): 1.2; fold change (FC) [14]: 9.5; fold change (FC) [15]: 1.5
0.92	0.84	O=c1c(-c2ccc(F)cc2)coc2c1c(O)cc1occ(-c3ccc(F)cc3)c(=O)c12	
1.27	1.18	O=c1c(-c2cccc(C(F)(F)F)c2)coc2cc3occ(-c4cccc(C(F)(F)F)c4)c(=O)c3c(O)c12	
0.85	0.83	O=c1c(-c2ccccc2[N+](=O)[O-])coc2cc3occ(-c4ccccc4[N+](=O)[O-])c(=O)c3c(O)c12	
0.76	0.67	O=c1c(-c2ccccc2F)coc2c1c(O)cc1occ(-c3ccccc3F)c(=O)c12	
0.76	0.81	O=c1c(-c2ccccc2C(F)(F)F)coc2c1c(O)cc1occ(-c3ccccc3C(F)(F)F)c(=O)c12	
0.97	1.04	O=c1c(-c2ccc(OC(F)(F)F)cc2)coc2c1c(O)cc1occ(-c3ccc(OC(F)(F)F)cc3)c(=O)c12	
0.98	1.03	O=c1c(-c2ccccc2[N+](=O)[O-])coc2c1c(O)cc1occ(-c3ccccc3[N+](=O)[O-])c(=O)c12	
0.86	0.93	Cc1cccc(-c2coc3cc4occ(-c5cccc(C)c5)c(=O)c4c(O)c3c2=O)c1	
0.72	0.7	O=c1c(-c2ccc3c(c2)OCO3)coc2c1c(O)cc1occ(-c3ccc4c(c3)OCO4)c(=O)c12	
1.4	1.56	COc1ccccc1-c1coc2c(c(O)cc3occ(-c4ccccc4OC)c(=O)c32)c1=O	
0.62	0.63	O=c1c(-c2ccc(OC(F)(F)F)cc2)coc2cc3occ(-c4ccc(OC(F)(F)F)cc4)c(=O)c3c(O)c12	
0.96	0.82	O=c1c(-c2cccc(F)c2)coc2c1c(O)cc1occ(-c3cccc(F)c3)c(=O)c12	
0.66	0.64	O=c1c(-c2c(F)cccc2Cl)coc2c1c(O)cc1occ(-c3c(F)cccc3Cl)c(=O)c12	
